Tests used:
[1] = AUC(0 to last) in Sprague-Dawley rat at 10 mg/kg, po administered via gavage measured under fed conditions by LC-MS/MS analysis; assay type: ADME, organism-based; design: time 0 - last, dose 10 mg/kg, route oral; conditions: plasma
Outline: (§1)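 Nonfasted male Sprague-Dawley rats given a single 10 mg/kg oral dose in 50 mM HEPES buffered saline, pH 7.4. Plasma collected 0.25–24 h into heparin/NEM tubes and assayed by LC-MS/MS. Noncompartmental parameters derived, including Cl/F and Vd/F. Mean ± S.D., n = 6–9.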

[2] = Apparent volume of distribution in Sprague-Dawley rat at 10 mg/kg, po administered via gavage measured under fed conditions by LC-MS/MS analysis; assay type: ADME, organism-based; design: dose 10 mg/kg, route oral; conditions: in vivo; outline: as §1
[3] = Tmax in Sprague-Dawley rat at 10 mg/kg, iv by LC-MS/MS analysis; assay type: ADME, organism-based; design: dose 10 mg/kg, route intravenous; conditions: in vivo
[4] = AUC(0 to last) in Sprague-Dawley rat at 10 mg/kg, iv by LC-MS/MS analysis; assay type: ADME, organism-based; design: time 0 - last, dose 10 mg/kg, route intravenous; conditions: plasma
Outline: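 Male Sprague-Dawley rats dosed intravenously at 10 mg/kg (n = 6). Blood sampling extended to 7 days into heparin tubes containing NEM. Plasma assayed for parent and homodisulfide by LC-MS/MS, calibration range 1–5000 ng/ml. Noncompartmental analysis, t1/2 = 0.693/λz. Mean ± S.D.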

[5] = Volume of distribution in Sprague-Dawley rat at 10 mg/kg, iv by LC-MS/MS analysis; assay type: ADME, organism-based; design: dose 10 mg/kg, route intravenous; conditions: in vivo
Cynomolgus monkey = assay: Apparent oral clearance in cynomolgus monkey at 5 mg/kg, po by LC-MS/MS analysis; assay type: ADME, organism-based, Macaca fascicularis; design: dose 5 mg/kg, route oral; conditions: in vivo
Outline: (§2)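 Cynomolgus monkeys (n = 3) dosed orally at a nominal 5 mg/kg in TCEP-treated 50 mM HEPES solution. Blood taken via iliac or femoral arterial cannula up to 9 days into heparin/NEM tubes. Plasma analyzed by LC-MS/MS. Cl/F and Vd/F derived noncompartmentally.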

[6] = Apparent volume of distribution in cynomolgus monkey at 5 mg/kg, po by LC-MS/MS analysis; assay type: ADME, organism-based, Macaca fascicularis; design: dose 5 mg/kg, route oral; conditions: in vivo; outline: as §2
[7] = Elimination half life in cynomolgus monkey at 5 mg/kg, po by LC-MS/MS analysis; assay type: ADME, organism-based, Macaca fascicularis; design: dose 5 mg/kg, route oral; conditions: in vivo, read-out: beta t1/2 (converted)
Outline: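 Cynomolgus monkeys (n = 3) received a nominal 5 mg/kg dose in 50 mM HEPES, TCEP-treated to prevent disulfide formation. Dosing was either an IV bolus via cephalic or saphenous vein or oral. Arterial cannula blood was collected into NEM-containing heparinized tubes for up to 9 days and analyzed by LC-MS/MS. Noncompartmental analysis gave t1/2 = 0.693/λz and F% = dose-normalized mean AUCinf p.o./i.v. ×100.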

[8] = Phase 1 metabolic stability in monkey liver microsomes assessed as compound remaining at 10 uM measured for 1 hr by LC-MS/MS analysis; assay type: ADME, Macaca mulatta; conditions: rhesus monkey, read-out: Stability
Outline: (§3)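 Liver microsomes (0.5 mg/ml) were incubated with 10 µM compound (final) in 100 mM potassium phosphate, pH 7.4. An NADPH-regenerating system was present: 1.3 mM NADPH, 3.3 mM glucose 6-phosphate, 3.3 mM MgCl2, 0.4 U/ml G6PDH and 50 µM sodium citrate. Runs were in duplicate, with samples taken up to 1 h and quenched with acetonitrile containing internal standard. Loss of compound was followed by LC-MS/MS.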

[9] = Phase 1 metabolic stability in mouse liver microsomes assessed as compound remaining at 10 uM measured for 1 hr by LC-MS/MS analysis in absence of cofactors; assay type: ADME; conditions: read-out: Stability
Outline: (§4)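 Cofactor-free controls were run for each microsomal incubation: 0.5 mg/ml liver microsomes with 10 µM compound, omitting cofactors, so that cofactor-independent degradation could be measured. Samples were taken up to 1 h, quenched with acetonitrile containing internal standard, and the percent remaining was determined by LC-MS/MS.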

[10] = Phase 2 metabolic stability in dog liver microsomes assessed as compound remaining at 10 uM measured for 1 hr by LC-MS/MS analysis in absence of cofactors; assay type: ADME, Canis lupus familiaris; conditions: read-out: Stability; outline: as §4
[11] = Cmax in Sprague-Dawley rat at 0.1 mg/kg, po administered via gavage measured under fasted conditions by LC-MS/MS analysis; assay type: ADME, organism-based; design: dose 0.1 mg/kg, route oral; conditions: in vivo
Outline: (§5)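 Fasted male Sprague-Dawley rats (280–330 g) received 0.1, 1, 10 or 30 mg/kg by oral gavage in 50 mM HEPES buffered saline, pH 7.4. Blood drawn at 0.25–24 h into heparin/NEM tubes; plasma analyzed by LC-MS/MS. Cmax taken as observed. AUC by linear trapezoidal rule with extrapolation by λz. Cl/F and Vd/F reported. Mean ± S.D., n = 4–9.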

[12] = Cmax in Sprague-Dawley rat at 30 mg/kg, po administered via gavage measured under fasted conditions by LC-MS/MS analysis; assay type: ADME, organism-based; design: dose 30 mg/kg, route oral; conditions: in vivo; outline: as §5
[13] = AUC(0 to infinity) in Sprague-Dawley rat at 1 mg/kg, iv administered as bolus injection measured under fasted conditions by LC-MS/MS analysis; assay type: ADME, organism-based; design: time infinity, dose 1 mg/kg, route intravenous; conditions: plasma
Outline: (§6)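 Male Sprague-Dawley rats (280–330 g), jugular vein cannulated, fasted overnight until 4 h post-dose. Single tail-vein bolus of 0.1, 1, 10 or 30 mg/kg in 50 mM HEPES buffered saline, pH 7.4. Blood drawn 0–24 h into heparin tubes containing NEM. Plasma quantified by LC-MS/MS after NEM derivatization. Noncompartmental analysis: AUClast by linear trapezoidal rule, Cl = dose/AUC0-∞. Mean ± S.D., n = 4–9.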

Rattus norvegicus = assay: Apparent oral clearance in Sprague-Dawley rat at 0.1 mg/kg, po administered via gavage measured under fasted conditions by LC-MS/MS analysis; assay type: ADME, organism-based; design: dose 0.1 mg/kg, route oral; conditions: in vivo; outline: as §5
[14] = Tmax in Sprague-Dawley rat at 10 mg/kg, po administered via gavage measured under fasted conditions by LC-MS/MS analysis; assay type: ADME, organism-based; design: dose 10 mg/kg, route oral; conditions: in vivo
Outline: (§7)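 Jugular-cannulated male Sprague-Dawley rats, 280–330 g, fasted overnight to 4 h post-dose. Single dose in 50 mM HEPES-buffered saline pH 7.4, by oral gavage or as tail-vein i.v. bolus. Blood into heparin/NEM tubes at 0–24 h. Plasma measured by LC-MS/MS; noncompartmental analysis; Tmax observed; Vd = dose/(AUCinf·λz).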

[15] = Tmax in Sprague-Dawley rat at 30 mg/kg, po administered via gavage measured under fasted conditions by LC-MS/MS analysis; assay type: ADME, organism-based; design: dose 30 mg/kg, route oral; conditions: in vivo; outline: as §7
[16] = AUC(0 to last) in Sprague-Dawley rat at 1 mg/kg, iv administered as bolus injection measured under fasted conditions by LC-MS/MS analysis; assay type: ADME, organism-based; design: time 0 - last, dose 1 mg/kg, route intravenous; conditions: plasma; outline: as §6
[17] = Phase 1 metabolic stability in mouse liver microsomes assessed as compound remaining at 10 uM measured for 1 hr by LC-MS/MS analysis; assay type: ADME; conditions: read-out: Stability; outline: as §3
[18] = Volume of distribution in Sprague-Dawley rat at 1 mg/kg, iv administered as bolus injection measured under fasted conditions by LC-MS/MS analysis; assay type: ADME, organism-based; design: dose 1 mg/kg, route intravenous; conditions: in vivo; outline: as §7
[19] = Apparent volume of distribution in Sprague-Dawley rat at 1 mg/kg, po administered via gavage measured under fasted conditions by LC-MS/MS analysis; assay type: ADME, organism-based; design: dose 1 mg/kg, route oral; conditions: in vivo; outline: as §5
[20] = Half life in Sprague-Dawley rat at 0.1 mg/kg, iv administered as bolus injection measured under fasted conditions by LC-MS/MS analysis; assay type: ADME, organism-based; design: dose 0.1 mg/kg, route intravenous; conditions: in vivo
[21] = Half life in Sprague-Dawley rat at 10 mg/kg, iv administered as bolus injection measured under fasted conditions by LC-MS/MS analysis; assay type: ADME, organism-based; design: dose 10 mg/kg, route intravenous; conditions: in vivo
[22] = Oral bioavailability in Sprague-Dawley rat at 30 mg/kg administered via gavage measured under fasted conditions by LC-MS/MS analysis; assay type: ADME, organism-based; conditions: in vivo

- AUC(0-t) [1]: 32200 ng·h/mL
- Vd/F [2]: 1.09 L/kg
- Tmax [3]: 6.6 min
- AUC(0-t) [4]: 86700 ng·h/mL
- Vd [5]: 19 L/kg
- CL/F (Cynomolgus monkey): 0.95 mL/min/kg
- Vd/F [6]: 0.79 L/kg
- half-life [7]: 9.57 h
- remaining at 1 h, 10 µM [8]: > 90%
- remaining at 1 h, 10 µM [9]: > 90%
- remaining at 1 h, 10 µM [10]: > 90%
- Cmax [11]: 62.6 ng/mL
- Cmax [12]: 13000 ng/mL
- AUC(0-inf) [13]: 13000 ng·h/mL
- CL/F (Rattus norvegicus): 8.5 mL/min/kg
- Tmax [14]: 1.03 h
- Tmax [15]: 1.43 h
- AUC(0-t) [16]: 12700 ng·h/mL
- remaining at 1 h, 10 µM [17]: > 90%
- Vd [18]: 0.21 L/kg
- Vd/F [19]: 1.65 L/kg
- half-life [20]: 2.3 h
- half-life [21]: 3.55 h
- bioavailability [22]: 37.5%
SMILES: O=C(O)c1cccc(-c2cccc(CCS)c2C(=O)O)c1

From ChEMBL document CHEMBL3526151, “Reversible disulfide formation of the glutamate carboxypeptidase II inhibitor E2072 results in prolonged systemic exposures in vivo” (Drug Metab Dispos, 2012)
